In ChEMBL document CHEMBL3044585, “Potent in vivo antifungal activity against powdery mildews of pregnane glycosides from the roots of Cynanchum wilfordii” (J Agric Food Chem, 2011):
In brackets after ≈: the same amount, converted by molar mass.

What was measured:
Blumeria hordei [1] = assay: Antifungal activity against Blumeria graminis f. sp. hordei assessed as control of barley powdery mildew treated 1 day before inoculation; type: functional, organism-based
How it was run: (§1)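 One-day protective test on barley against powdery mildew: plants treated 1 day before inoculation, with Tween 20 solution alone as the untreated reference. Pots in randomized complete block design, three replicates per treatment, experiment run twice. Infected leaf area (%) scored; % control = 100[(A − B)/A], A = infection on Tween 20-sprayed leaves, B = infection on treated leaves; reported ± standard deviation.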

Podosphaera macularis [2] = assay: Antifungal activity against Sphaerotheca humuli assessed as diseased fruits in strawberry powdery mildew at 4000 fold dilution (reference value: 62.2%); type: functional
How it was run: (§2)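 Commercial greenhouse trial on strawberry cv. Janghee. Plots were 4 m long, with data taken from the middle 3 m. Sprays applied by hand-held sprayer until runoff, three times at 1-week intervals. Before each spray, ripe fruits were harvested and total and diseased fruits counted. Percentage of diseased fruits given as the mean of three replicates; disease-control percentage calculated relative to untreated control.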

Podosphaera macularis [3] = assay: Antifungal activity against Sphaerotheca humuli assessed as control of strawberry powdery mildew at 4000 fold dilution; type: functional; how it was run: as §2
Blumeria hordei [4] = assay: Antifungal activity against Blumeria graminis f. sp. hordei assessed as control of barley powdery mildew at 63 ug/mL treated 1 day before inoculation; type: functional; how it was run: as §1
Blumeria hordei [5] = assay: Antifungal activity against Blumeria graminis f. sp. hordei assessed as control of barley powdery mildew at 16 ug/mL treated 1 day before inoculation; type: functional
How it was run: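 Barley plants in pots treated with sample in Tween 20 solution and inoculated 1 day later (protective assay). Randomized complete block design, three replicates per treatment, experiment run twice. Infected leaf area (%) scored. % control = 100[(A−B)/A], where A is the infection area on leaves sprayed with Tween 20 solution alone; reported ± standard deviation.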

[6] = Blumeria hordei, read-out: IC50

| SMILES | IC50 (Blumeria hordei [1]; [6]) | Activity (Blumeria hordei [4]) | further results |
| --- | --- | --- | --- |
| Cc1cc(O)c2c(c1)C(=O)c1cccc(O)c1C2=O [CHRYSOPHANOL] | 4.7 µg/mL (≈ 18.5 µM) | – | – |
| CCCOC/C(=N\c1ccc(Cl)cc1C(F)(F)F)n1ccnc1 [TRIFLUMIZOLE] | – | – | Activity (Podosphaera macularis [2]): 7.2%; Activity (Podosphaera macularis [3]): 89% |
| CO[C@H]1C[C@H](O[C@H]2[C@@H](OC)C[C@H](O[C@H]3CC[C@@]4(C)C(=CC[C@]5(O)[C@@H]4C[C@@H](OC(=O)/C=C(\C)C(C)C)[C@@]4(C)[C@]5(O)CC[C@]4(O)C(C)=O)C3)O[C@@H]2C)O[C@@H](C)[C@H]1O[C@H]1C[C@H](OC)[C@H](O[C@H]2C[C@@H](OC)[C@@H](O)[C@H](C)O2)[C@@H](C)O1 [WILFOSIDE C1N] | 3.24 µg/mL (≈ 3.04 µM) | >77% | Activity (Blumeria hordei [5]): 95% |
| CO[C@H]1C[C@H](O[C@H]2[C@@H](OC)C[C@H](O[C@H]3CC[C@@]4(C)C(=CC[C@]5(O)[C@@H]4C[C@@H](OC(=O)/C=C/c4ccccc4)[C@@]4(C)[C@]5(O)CC[C@]4(O)C(C)=O)C3)O[C@@H]2C)O[C@@H](C)[C@H]1O[C@H]1C[C@H](OC)[C@H](O[C@H]2C[C@@H](OC)[C@@H](O[C@@H]3O[C@H](CO)[C@@H](O[C@@H]4O[C@H](CO)[C@@H](O)[C@H](O)[C@H]4O)[C@H](O)[C@H]3O)[C@H](C)O2)[C@@H](C)O1 [WILFOSIDE K1GG] | – | – | IC50 (Blumeria hordei [1]): Not Active |
| CO[C@H]1C[C@H](O[C@H]2[C@@H](OC)C[C@H](O[C@H]3CC[C@@]4(C)C(=CC[C@]5(O)[C@@H]4C[C@@H](OC(=O)/C=C/c4ccccc4)[C@@]4(C)[C@]5(O)CC[C@]4(O)C(C)=O)C3)O[C@@H]2C)O[C@@H](C)[C@H]1O[C@H]1C[C@H](OC)[C@H](O[C@H]2C[C@@H](OC)[C@@H](O)[C@H](C)O2)[C@@H](C)O1 [WILFOSIDE K1N] | – | – | IC50 (Blumeria hordei [1]): Not Active |

Now from value to molecule, other results behind:

| IC50 (Blumeria hordei [1]; [6]) | SMILES | Activity (Blumeria hordei [4]) | further results |
| --- | --- | --- | --- |
| 20 µg/mL (≈ 92.5 µM) | CC(=O)c1c(C)cc2cccc(O)c2c1O [NEPODIN] | – | – |
| 71.4 µg/mL (≈ 141 µM) | NC(=O)OC[C@H](O)[C@@H](O)[C@H](N)C(=O)N[C@H](C(=O)O)[C@H]1O[C@@H](n2cc(CO)c(=O)[nH]c2=O)[C@H](O)[C@@H]1O [POLYOXIN B] | – | – |
| 28.3 µg/mL (≈ 20.4 µM) | CO[C@H]1C[C@H](O[C@H]2[C@@H](OC)C[C@H](O[C@H]3CC[C@@]4(C)C(=CC[C@]5(O)[C@@H]4C[C@@H](OC(=O)/C=C(\C)C(C)C)[C@@]4(C)[C@]5(O)CC[C@]4(O)C(C)=O)C3)O[C@@H]2C)O[C@@H](C)[C@H]1O[C@H]1C[C@H](OC)[C@H](O[C@H]2C[C@@H](OC)[C@@H](O[C@@H]3O[C@H](CO)[C@@H](O[C@@H]4O[C@H](CO)[C@@H](O)[C@H](O)[C@H]4O)[C@H](O)[C@H]3O)[C@H](C)O2)[C@@H](C)O1 [WILFOSIDE C1GG] | >77% | – |
| 12.9 µg/mL (≈ 10.5 µM) | CO[C@H]1C[C@H](O[C@H]2[C@@H](OC)C[C@H](O[C@H]3CC[C@@]4(C)C(=CC[C@]5(O)[C@@H]4C[C@@H](OC(=O)/C=C(\C)C(C)C)[C@@]4(C)[C@]5(O)CC[C@]4(O)C(C)=O)C3)O[C@@H]2C)O[C@@H](C)[C@H]1O[C@H]1C[C@H](OC)[C@H](O[C@H]2C[C@@H](OC)[C@@H](O[C@@H]3O[C@H](CO)[C@@H](O)[C@H](O)[C@H]3O)[C@H](C)O2)[C@@H](C)O1 [WILFOSIDE C1G] | >77% | Activity (Blumeria hordei [5]): 78% |
